According to ChEMBL document CHEMBL4610084, “Antibacterial and ATP Synthesis Modulating Compounds from Salvia tingitana” (2020):

Key:
Bos taurus [1] = organism: Bos taurus; test: Modulation of ATP synthase in bovine rod outer segments assessed as inhibition of ATP production at 80 ug/ml in presence of Ap5A adenylate kinase inhibitor by luciferin/luciferase chemiluminescent method relative to control
How it was run: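 Bovine rod OS (5 μg) preincubated 5 min at 37 °C in Tris/HCl pH 7.4 with KCl, EGTA, MgCl2, 0.6 mM ouabain, 0.25 mM Ap5A, 5 mM KH2PO4, 20 mM succinate, 0.35 mM NADH and ampicillin. Synthesis started with 0.1 mM ADP and stopped with perchloric acid. ATP read by luciferin/luciferase luminescence. Samples at 80 μg/mL; 30 μM resveratrol as positive control. Triplicates, ANOVA/Bonferroni.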

Enterococcus faecalis [2] = test: Antibacterial activity against Vancomycin resistant Enterococcus faecalis MB19 after 24 hrs by microdilution assay; format: functional; conditions: MB19, 24 h
How it was run: (§1)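 Broth microdilution MIC, run as in an earlier cited report. Strains are clinical isolates identified by standard methods and MALDI-TOF; E. faecalis MB19 and MB51 are Ligurian seawater isolates. Highest concentration tested was 128 μg/mL. MICs are given in μg/mL and μM, with oxacillin and vancomycin as reference antibiotics.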

Enterococcus faecium [3] = test: Bacteriostatic activity against Enterococcus faecium MB152 assessed as ratio of reduction in bacterial growth by measuring order of magnitude at 4 times MIC by time kill assay; format: functional
How it was run: (§2)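 Time-kill curves: viable cell counts of susceptible strains recorded with or without compound at 4 × MIC.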

Enterococcus faecalis [4] = test: Antibacterial activity against Enterococcus faecalis MB76 after 24 hrs by microdilution assay; format: functional; conditions: MB76, 24 h; how it was run: as §1
Staphylococcus hominis = test: Antibacterial activity against Methicillin-resistant Staphylococcus hominis MB124 after 24 hrs by microdilution assay; format: functional; conditions: MB124, 24 h; how it was run: as §1
Enterococcus faecalis [5] = test: Antibacterial activity against Vancomycin resistant Enterococcus faecalis MB1 after 24 hrs by microdilution assay; format: functional; conditions: MB1, 24 h; how it was run: as §1
Enterococcus faecium [6] = test: Antibacterial activity against Enterococcus faecium MB152 after 24 hrs by microdilution assay; format: functional; conditions: MB152, 24 h
How it was run: (§3)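 Broth microdilution MIC against clinical or seawater-isolated strains (identified by standard procedures and MALDI-TOF), with compound solutions and testing as in earlier work. MIC reported in μg/mL and μM.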

Enterococcus faecalis [7] = test: Bacteriostatic activity against Enterococcus faecalis MB1 assessed as ratio of reduction in bacterial growth at 4 times MIC by time kill assay; format: functional; how it was run: as §2
[8] = system: Enterococcus casseliflavus; test: Antibacterial activity against Vancomycin resistant Enterococcus casseliflavus MB159 after 24 hrs by microdilution assay; format: functional; conditions: MB159, 24 h; how it was run: as §1
Enterococcus faecium [9] = test: Antibacterial activity against Enterococcus faecium MB3 after 24 hrs by microdilution assay; format: functional; conditions: MB3, 24 h; how it was run: as §3
[10] = system: Staphylococcus saprophyticus; test: Antibacterial activity against Staphylococcus saprophyticus MB41 after 24 hrs by microdilution assay; format: functional; conditions: MB41, 24 h; how it was run: as §3
Enterococcus gallinarum = test: Antibacterial activity against Vancomycin resistant Enterococcus gallinarum MB111 after 24 hrs by microdilution assay; format: functional; conditions: MB111, 24 h; how it was run: as §1
Staphylococcus aureus [11] = test: Antibacterial activity against Methicillin-resistant Staphylococcus aureus MB18 after 24 hrs by microdilution assay; format: functional; conditions: MB18, 24 h; how it was run: as §1
[12] = system: Staphylococcus haemolyticus; test: Antibacterial activity against Methicillin-resistant Staphylococcus haemolyticus MB115 after 24 hrs by microdilution assay; format: functional; conditions: MB115, 24 h; how it was run: as §1
Staphylococcus aureus [13] = test: Antibacterial activity against Methicillin-resistant Staphylococcus aureus MB188 after 24 hrs by microdilution assay; format: functional; conditions: MB188, 24 h; how it was run: as §1
Enterococcus avium = test: Antibacterial activity against Enterococcus avium MB119 after 24 hrs by microdilution assay; format: functional; conditions: MB119, 24 h; how it was run: as §3
Staphylococcus capitis = test: Antibacterial activity against Methicillin-resistant Staphylococcus capitis MB71 after 24 hrs by microdilution assay; format: functional; conditions: MB71, 24 h; how it was run: as §1
Enterococcus faecalis [14] = test: Antibacterial activity against Vancomycin resistant Enterococcus faecalis MB51 after 24 hrs by microdilution assay; format: functional; conditions: MB51, 24 h; how it was run: as §1
Enterococcus durans = test: Antibacterial activity against Enterococcus durans MB113 after 24 hrs by microdilution assay; format: functional; conditions: MB113, 24 h; how it was run: as §3
Enterococcus faecium [15] = test: Antibacterial activity against Enterococcus faecium MB2 after 24 hrs by microdilution assay; format: functional; conditions: MB2, 24 h; how it was run: as §3
[16] = system: Staphylococcus lugdunensis; test: Antibacterial activity against Staphylococcus lugdunensis MB96 after 24 hrs by microdilution assay; format: functional; conditions: MB96, 24 h; how it was run: as §3
Staphylococcus simulans = test: Antibacterial activity against Staphylococcus simulans MB94 after 24 hrs by microdilution assay; format: functional; conditions: MB94, 24 h; how it was run: as §3
[17] = system: Staphylococcus epidermidis; test: Antibacterial activity against Methicillin-resistant Staphylococcus epidermidis MB169 after 24 hrs by microdilution assay; format: functional; conditions: MB169, 24 h; how it was run: as §1
[18] = system: Staphylococcus epidermidis; test: Antibacterial activity against Methicillin-resistant Staphylococcus epidermidis MB165 after 24 hrs by microdilution assay; format: functional; conditions: MB165, 24 h; how it was run: as §1
Staphylococcus warneri = test: Antibacterial activity against Methicillin-resistant Staphylococcus warneri MB74 after 24 hrs by microdilution assay; format: functional; conditions: MB74, 24 h; how it was run: as §1
Bos taurus [19] = organism: Bos taurus; test: Modulation of ATP synthase in bovine rod outer segments assessed as inhibition of ATP hydrolysis at 80 ug/ml in presence of Ap5A adenylate kinase inhibitor by pyruvate kinase/lactate dehydrogenase assay relative to control
Enterococcus faecium [20] = test: Modulation of ATP synthase in Enterococcus faecium MB152 assessed as inhibition of ATP production at 5 times MIC after 2 hrs by BacTiter-Glo Assay
How it was run: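 Whole-cell ATP assay. VRE strain grown overnight in Mueller Hinton broth at 37 °C, diluted 1:10^6 in fresh broth and grown 2 h, then adjusted by OD600. Manool added at 5 × MIC. Samples taken at 0 and 2 h and mixed 1:1 with BacTiter-Glo for 5 min at room temperature. Luminescence converted via an ATP standard curve (1–0.001 pmol) to pmol/cfu. Broth serves as negative control. Three experiments in triplicate, Student's t test.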

Row | SMILES | MIC (Enterococcus faecalis [2]) | MIC (Enterococcus faecalis [4]) | MIC (Staphylococcus hominis) | MIC (Enterococcus faecalis [5]) | MIC (Enterococcus faecium [6]) | MIC [8] | MIC (Enterococcus faecium [9]) | MIC [10] | MIC (Enterococcus gallinarum) | MIC (Staphylococcus aureus [11]) | MIC [12] | MIC (Staphylococcus aureus [13]) | MIC (Enterococcus avium) | MIC (Staphylococcus capitis) | MIC (Enterococcus faecalis [14]) | MIC (Enterococcus durans) | MIC (Enterococcus faecium [15]) | MIC [16] | MIC (Staphylococcus simulans) | MIC [17] | also measured
1 | CC1=CC(=O)O[C@@H]1C/C=C(\C)CC[C@@H]1[C@@]2(C)CCC[C@@]3(C)C(=O)O[C@@H](C[C@@]1(C)O)[C@H]23 | 308 µM | 308 µM | > 128 µg/mL | 154 µM | 308 µM | 308 µM | 308 µM | > 128 µg/mL | 154 µM | 308 µM | > 128 µg/mL | > 128 µg/mL | 154 µM | 154 µM | 154 µM | > 128 µg/mL | > 128 µg/mL | 308 µM | > 128 µg/mL | > 128 µg/mL | inhibition (Bos taurus [1]): 79%; Ratio (Enterococcus faecium [3]): 1 - 2; Ratio (Enterococcus faecalis [7]): 1 - 2; MIC [18]: 308 µM; MIC (Staphylococcus warneri): 308 µM
2 | C=C[C@@](C)(O)CC[C@H]1C(=C)CC[C@H]2C(C)(C)CCC[C@]12C [MANOOL] | 110 µM | 110 µM | > 128 µg/mL | 55 µM | 28 µM | 55 µM | 28 µM | > 128 µg/mL | 14 µM | > 128 µg/mL | > 128 µg/mL | > 128 µg/mL | 28 µM | > 128 µg/mL | 55 µM | 55 µM | 14 µM | > 128 µg/mL | > 128 µg/mL | > 128 µg/mL | inhibition (Bos taurus [1]): 60%; Ratio (Enterococcus faecium [3]): 1 - 2; Ratio (Enterococcus faecalis [7]): 1 - 2; inhibition (Bos taurus [19]): 92%; inhibition (Enterococcus faecium [20]): 30%; MIC [18]: > 128 µg/mL; MIC (Staphylococcus warneri): > 128 µg/mL
3 | CC1=CC(=O)OC1C/C=C(\C)CC[C@@H]1[C@@]2(C)CCC[C@@](C)(CO)[C@@H]2CC[C@@]1(C)O (some centres undefined) | 79.2 µM | 158 µM | 317 µM | 317 µM | 158 µM | 158 µM | 317 µM | 317 µM | 158 µM | 317 µM | > 128 µg/mL | > 128 µg/mL | 158 µM | 317 µM | 158 µM | > 128 µg/mL | 317 µM | > 128 µg/mL | > 128 µg/mL | > 128 µg/mL | MIC [18]: 317 µM; MIC (Staphylococcus warneri): 317 µM
4 | COC(=O)[C@]1(C)CCC[C@@]2(C)[C@H]1CC[C@@](C)(O)[C@@H]2CC/C(C)=C/C[C@H]1OC(=O)C=C1C | 148 µM | 148 µM | 296 µM | 74.1 µM | 296 µM | 296 µM | 148 µM | 296 µM | 148 µM | > 128 µg/mL | 296 µM | 296 µM | 296 µM | 148 µM | 296 µM | 296 µM | 296 µM | 296 µM | > 128 µg/mL | > 128 µg/mL | MIC [18]: 296 µM; MIC (Staphylococcus warneri): 148 µM
5 | CC1(C)CCC[C@]2(C)[C@@H](CC[C@](C)(O)[C@H]3CO3)[C@](C)(O)CC[C@@H]12 | 198 µM | 198 µM | 395 µM | 99 µM | 198 µM | 198 µM | 99 µM | 395 µM | 99 µM | 395 µM | 395 µM | 395 µM | 99 µM | 395 µM | 99 µM | 198 µM | 198 µM | 198 µM | 395 µM | 395 µM | MIC [18]: 395 µM; MIC (Staphylococcus warneri): 198 µM
6 | COC1O[C@H]2C[C@@](C)(O)[C@H](CC/C(C)=C/[C@H](O)[C@H]3OC(=O)C=C3C)[C@@]3(C)CCC[C@]1(C)[C@H]23 (some centres undefined) | 286 µM | 143 µM | 286 µM | 143 µM | 286 µM | 286 µM | 143 µM | 286 µM | 143 µM | 286 µM | > 128 µg/mL | > 128 µg/mL | 143 µM | 286 µM | 143 µM | > 128 µg/mL | 286 µM | > 128 µg/mL | > 128 µg/mL | 286 µM | MIC [18]: > 128 µg/mL; MIC (Staphylococcus warneri): > 128 µg/mL
7 | COc1ccc(-c2cc(=O)c3c(O)c(OC)c(OC)cc3o2)cc1O [EUPATORIN] | 186 µM | 186 µM | > 128 µg/mL | 186 µM | 372 µM | 372 µM | > 128 µg/mL | > 128 µg/mL | 186 µM | > 128 µg/mL | > 128 µg/mL | > 128 µg/mL | 186 µM | > 128 µg/mL | 372 µM | > 128 µg/mL | 372 µM | > 128 µg/mL | > 128 µg/mL | > 128 µg/mL | MIC [18]: > 128 µg/mL; MIC (Staphylococcus warneri): > 128 µg/mL
8 | COC(=O)[C@]1(C)CCC[C@@]2(C)[C@H]1[C@@H](O)C[C@@](C)(O)[C@@H]2CC/C(C)=C/C[C@H]1OC(=O)C=C1C | 286 µM | 286 µM | 286 µM | 143 µM | 143 µM | 143 µM | 286 µM | > 128 µg/mL | 286 µM | 286 µM | > 128 µg/mL | > 128 µg/mL | 143 µM | 286 µM | 143 µM | 286 µM | 286 µM | > 128 µg/mL | > 128 µg/mL | > 128 µg/mL | inhibition (Bos taurus [1]): 60%; Ratio (Enterococcus faecium [3]): 1 - 2; Ratio (Enterococcus faecalis [7]): 1 - 2; MIC [18]: 286 µM; MIC (Staphylococcus warneri): 286 µM
9 | CC1=CC(=O)O[C@@H]1C/C=C(\C)CC[C@@H]1[C@@]2(C)CCC[C@@]3(C)C(O)O[C@@H](C[C@@]1(C)O)[C@H]23 (some centres undefined) | > 128 µg/mL | > 128 µg/mL | > 128 µg/mL | > 128 µg/mL | > 128 µg/mL | > 128 µg/mL | > 128 µg/mL | > 128 µg/mL | > 128 µg/mL | > 128 µg/mL | > 128 µg/mL | > 128 µg/mL | > 128 µg/mL | > 128 µg/mL | > 128 µg/mL | > 128 µg/mL | > 128 µg/mL | > 128 µg/mL | > 128 µg/mL | > 128 µg/mL | MIC [18]: > 128 µg/mL; MIC (Staphylococcus warneri): > 128 µg/mL
